Screening data deposited in PubChem by Sanford-Burnham Center for Chemical Genomics.
APJ ag: agonists of human apelin receptor APJ, primary screen, CHO-K1 cells, PathHunter beta-arrestin, luminescence | 0% DMSO wells, 100% apelin | activation, % at 20 µM | 330,000 compounds, 0.11% hits;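 active = activation more than six SD over the plate average, tested at 20 µM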;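 also: 0% = DMSO alone and 100% = apelin-13 at 10 nM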
Target sequence (P35414 whole entry, looked up): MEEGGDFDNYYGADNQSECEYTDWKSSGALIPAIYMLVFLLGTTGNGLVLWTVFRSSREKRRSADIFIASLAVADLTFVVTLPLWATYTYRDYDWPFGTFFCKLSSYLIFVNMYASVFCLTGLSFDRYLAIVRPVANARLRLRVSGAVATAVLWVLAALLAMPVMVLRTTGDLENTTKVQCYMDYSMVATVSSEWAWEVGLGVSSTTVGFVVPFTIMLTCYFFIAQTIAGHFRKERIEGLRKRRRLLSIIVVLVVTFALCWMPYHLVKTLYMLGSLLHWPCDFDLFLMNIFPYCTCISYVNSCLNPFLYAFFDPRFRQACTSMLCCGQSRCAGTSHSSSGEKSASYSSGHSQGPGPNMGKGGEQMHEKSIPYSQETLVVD
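Test system: CHO-K1 APJ beta-arrestin complementation cell line | Compound: Single test compound dose, 20 µM final, 1% DMSO | Incubation: Compound 90 min 25 °C, reagent 1 h | Measured by: beta-gal luminescence | Read-out basis: APJ–arrestin association signal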
APJ antag: antagonists of human apelin receptor APJ, primary screen, CHO-K1 cells, beta-arrestin complementation, luminescence. P35414. inhibition, % at 20 µM. 330,000 compounds, 0.32% hits;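 active = inhibition above about 40% at 20 µM, limit read from the data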;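 also: cells challenged with 10 nM apelin-13 agonist together with compound; plate controls were apelin-13 plus DMSO wells for no effect and DMSO wells lacking apelin-13 for full effect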
CXCR6 block: CXCR6 receptor inhibitors, primary screen, cell-based, beta-arrestin, luminescence, CHO-K1 PathHunter, 1536-well; inhibition, % at 20 µM; 360,000 compounds, 0.36% hits; AID 602244, 2012; in the data active = inhibition above about 34%, passing the limit was not always enough;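 also: antagonist mode with CXCL16 agonist at 10 nM final; 0% = 10 nM CXCL16 with DMSO and 100% = unstimulated wells without agonist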
EBI2 antag: EBI2 receptor antagonists, beta-arrestin recruitment, primary screen, cell-based, luminescence, 7a,25-OHC stimulation, uHTS | G-protein coupled receptor 183 (Homo sapiens), P32249 | 7a,25-OHC stimulated | inhibition, % at 5 µM | 360,000 compounds, 0.81% hits; in the data active = inhibition above about 38%;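 also: enzyme fragment complementation signal reports receptor beta-arrestin coupling in cells; 0% = agonist plus DMSO wells and 100% = wells without agonist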
Target sequence (P32249 whole entry, looked up, the tested form may be a part): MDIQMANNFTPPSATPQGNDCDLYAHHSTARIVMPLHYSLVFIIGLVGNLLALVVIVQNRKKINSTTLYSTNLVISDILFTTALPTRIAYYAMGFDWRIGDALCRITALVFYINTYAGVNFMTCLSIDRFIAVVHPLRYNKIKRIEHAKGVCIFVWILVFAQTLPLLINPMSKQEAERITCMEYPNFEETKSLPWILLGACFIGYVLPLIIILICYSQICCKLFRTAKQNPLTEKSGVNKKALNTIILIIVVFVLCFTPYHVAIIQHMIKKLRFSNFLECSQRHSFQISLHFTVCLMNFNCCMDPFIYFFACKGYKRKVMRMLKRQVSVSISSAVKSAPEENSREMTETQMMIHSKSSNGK
CCR6 antag: CCR6 receptor antagonists, primary screen, cell-based, CHO-K1, luminescence, beta-arrestin, uHTS; AID 493098, 2011; inhibition, % at 20 µM; CHO-K1 CCR6 PathHunter beta-arrestin, CCL20-stimulated; C-C chemokine receptor type 6 (Homo sapiens), P51684; 340,000 compounds, 0.49% hits;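 active = compounds whose inhibition of the agonist-driven luminescence signal at 20 µM reaches about 50%, limit read from the data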;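 also: cells stimulated with CCL20 at 14 nM final; plate controls were DMSO with CCL20 for no effect and DMSO without agonist for full effect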
EBI2 conf: EBI2 antagonist hit retest, beta-arrestin, confirmation, cell-based, single concentration, luminescence, 7a,25-OHC stimulation; 7a,25-OHC antagonism; shares compounds with EBI2 antag; 2,400 compounds, 29% hits; inhibition, % at 5 µM;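 active = inhibition of at least 50%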
EBI2 ag: EBI2 agonist activity of antagonist hits, confirmation, counter-screen for EBI2 antagonist project, cell-based, single concentration, agonist mode, luminescence | EBI2-expressing cells, 60 min; 0% vehicle, 100% 7α,25-dihydroxycholesterol control | shares compounds with EBI2 antag | 2,400 tested, under 10 active | activation, % at 5 µM | AID 652000, 2013;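 active = activation of at least 50%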
bGal cs: E. coli beta-galactosidase enzyme inhibition, confirmation, counter-screen for EBI2 antagonist project, biochemical, luminescence, single concentration; purified beta-galactosidase, luminescent Galacton Star, 15 min; shares compounds with EBI2 antag; inhibition, % at 5 µM; AID 652176, 2013; 2,400 compounds, 1% hits;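 active = replicate-average signal at least 3 plate SD below neutral wells, shown as high inhibition, flagging enzyme-inhibiting false positives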;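 also: 0% = DMSO wells with enzyme and 100% = wells lacking enzyme; higher means stronger loss of beta-gal luminescence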
Active calls of the source: *; . = not tested or not shown. In the library only some 1.5% were active in any assay of this set; here they are far more common.

SMILES | APJ ag | APJ antag | CXCR6 block | EBI2 antag | CCR6 antag | EBI2 conf | EBI2 ag | bGal cs
Cc1ccc(/C=N/NC(=O)CSCc2ccc(Cl)cc2)cc1 | -0.8 | 11.9 | -3.1 | 61.5* | 2.5 | 43.5 | -1.1 | -20.2
Cc1ccc2c(c1)C1(SC(C)C(=O)N1c1ccc(Cl)cc1)C(=O)N2 (stereo not given) | . | . | -2.4 | -1.8 | . | . | . | .
CC(CCc1ccccc1)NCc1ccc(Cl)cc1Cl (stereo not given) | -1.3 | 6.6 | -4.0 | 62.1* | 10.2 | 31.7 | 0.6 | 2.5
O=C(/C=C/c1ccccc1)N1CCN(c2ccc([N+](=O)[O-])c(N3CCOCC3)c2)CC1 | 4.2 | 17.7 | -3.9 | 77.7* | 15.1 | 57.8* | -1.5 | -7.5
CC(CCc1ccccc1)NC(=O)C1CCCN(C(=O)c2cc3sccc3n2C)C1 (stereo not given) | -4.0 | -9.6 | -4.5 | 59.9* | 11.3 | 29.0 | -0.2 | -11.2
Cc1ccc(/C=C/C(=O)NCc2ccncc2)cc1 | 0.4 | 11.6 | 5.2 | 63.6* | 0.5 | 30.9 | -1.2 | -8.3
O=C(c1cc2c(s1)-c1ccccc1OC2)N1CCN(c2ccccc2)CC1 | -0.8 | 18.2 | -0.4 | 60.1* | 2.5 | 54.8* | -1.2 | -14.5
Cn1c(C=O)c(C#Cc2ccccc2)c2ccccc21 | 0.2 | 15.7 | 10.4 | -2.5 | 2.5 | . | . | .
COC(=O)c1ccc(-n2cc(-c3ccc(OC)cc3)[nH]c2=S)cc1 | . | . | -0.1 | 74.0* | 16.7 | 60.4* | 0.4 | 5.1
COc1ccccc1OCC(=O)N/N=C1/SCC(=O)N1Cc1ccccc1 | -3.4 | 2.9 | 3.6 | -3.6 | -8.8 | . | . | .
CSc1ccc(NC(=O)N2CCC(C(=O)c3ccc(F)cc3)CC2)cc1 | -3.0 | 2.3 | -5.4 | 63.8* | 9.3 | 54.7* | 1.3 | -2.2
NC(CCc1ccccc1)c1csc(Nc2cnccn2)n1 (stereo not given) | . | . | -9.9 | 2.3 | . | . | . | .
CC(=O)Nc1cc(-c2ccc(N(C)C)cc2)cn2c(-c3ccc(F)cc3)cnc12 | . | . | -4.3 | 53.8* | . | 53.6* | 0.2 | 4.9
O=C(Nc1cc([N+](=O)[O-])ccc1N1CCOCC1)c1ccco1 | -2.1 | 2.8 | 6.6 | 5.6 | 6.7 | . | . | .
COc1ccc(C(O)c2nc(-c3ccc(OC)c(OC)c3)cs2)cc1 (stereo not given) | . | . | -4.2 | -4.1 | . | . | . | .
COc1ccc(-c2csc(N(CC(C)C)C(=O)c3ccco3)n2)cc1 | -3.3 | -13.9 | 1.7 | 44.4* | 19.1 | 30.7 | -1.2 | -13.0
CC1(C(=O)Nc2ccc3c(c2)OCCO3)CN(S(C)(=O)=O)CC(=O)N1Cc1cccs1 (stereo not given) | . | . | . | 0.1 | . | . | . | .
O=C(NC(Cc1c[nH]c2ccccc12)C(=O)O)OCC1c2ccccc2-c2ccccc21 (stereo not given) | . | . | -0.9 | -1.9 | . | . | . | .
Cc1cc(SCC(=O)N/N=C/c2cccnc2)nc2c(C)cccc12 | -2.8 | 11.2 | -12.2 | 65.1* | -0.5 | 23.2 | 0.8 | 7.1
Cc1ccc(/C=C/C(=O)NCc2cccs2)cc1 | 2.0 | -2.5 | -4.2 | 53.3* | 11.9 | 44.0 | 1.5 | 1.2
CN1C(=O)C(O)(CC(=O)c2ccccn2)c2cc(Br)ccc21 (stereo not given) | -2.3 | 24.4 | 8.9 | 36.0* | 37.6 | 28.5 | -2.2 | -8.3
O=C(COc1ccccc1)N1CCN(c2ccc([N+](=O)[O-])c(N3CCCCC3)c2)CC1 | -3.4 | 2.0 | 1.4 | 50.2* | 19.0 | 20.4 | 0.3 | 11.6
COc1ccc(-n2cnnc2SCC(=O)NC2CC2)cc1 | . | . | 3.2 | 2.8 | . | . | . | .
O=C(c1ccc(NS(=O)(=O)c2ccccc2)cc1)N1CCN(c2ccccc2)CC1 | -3.5 | -13.3 | 7.3 | -3.8 | 22.9 | . | . | .
COC(=O)C1CCN(C2CN(Cc3ccc(F)cc3)S(=O)(=O)C2)CC1 (stereo not given) | . | . | -11.8 | -4.6 | . | . | . | .
SMILES | APJ ag | APJ antag | CXCR6 block | EBI2 antag | CCR6 antag | EBI2 conf | EBI2 ag | bGal cs
O=C(NCCN1CCOCC1)c1ccc(Cl)c(Cl)c1 | -0.2 | 9.3 | 5.8 | 3.1 | -6.9 | . | . | .
CCc1ccc(OCC(=O)NNC(=O)CSc2ncnc3sc(C)c(C)c23)cc1 | -2.0 | 8.6 | -2.1 | 69.9* | 2.3 | 34.9 | 2.2 | 3.4
CC(=O)c1ccc(Nc2nc(-c3sc(C)nc3C)cs2)cc1 | . | . | -7.1 | 51.3* | . | 38.4 | 1.0 | 11.1
O=C(CSc1nc2ccc(Nc3nc(N4CCCC4)nc(N4CCCC4)n3)cc2s1)NCc1ccco1 | 3.3 | 0.8 | -1.5 | 48.9* | 3.9 | 17.6 | -0.8 | -10.5
COc1ccc(C2c3ccc(O)cc3Oc3ncn4nc(-c5ccccn5)nc4c32)cc1 (stereo not given) | -4.1 | 24.6 | -9.0 | 47.3* | 8.6 | 17.8 | 0.2 | 5.8
Nc1nc(N)c2[nH]c(=S)[nH]c2n1 | . | . | -9.1 | -2.1 | -11.9 | . | . | .
O=c1c2cc(Br)ccc2[nH]c(=S)n1Cc1ccccc1 | -1.5 | 7.1 | -4.3 | 11.0 | 4.1 | . | . | .
O=C(Nc1ccc2c(c1)OCO2)N1CCN(C/C=C/c2ccccc2)CC1 | -1.9 | 23.6 | 3.5 | 44.8* | -13.8 | 25.2 | -1.1 | -8.4
CCOC(=O)C1=C[C@@H](C(C)(C)C)N(S(=O)(=O)c2ccc(C)cc2)[C@H]1c1ccc(C#N)cc1 | . | . | 5.9 | 42.0* | . | 29.9 | 1.1 | 5.8
